Results from ChEMBL document CHEMBL1135968, “The effect of a phosphodiester linking group on albumin binding, blood half-life, and relaxivity of intravascular diethylenetriaminepentaacetato aquo gadolinium(III) MRI contrast agents” (J Med Chem, 2002).

What was measured:
Rattus norvegicus [1] = organism: Rattus norvegicus; experiment: Elimination of half-life in rat; format: ADME, organism-based; conditions: in vivo
Summary of the method: (§1)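 Unanesthetized male Sprague-Dawley rats (150-250 g, n = 2-5) received 153Gd-labeled chelate via tail vein catheter at 0.1 mmol/kg. Plasma was separated from heparinized blood and Gd was measured by ICP. Concentration-time data were fitted biexponentially. Elimination half-life = 0.693/β and Vd = dose/B. AUC 0-30 min was computed per animal by the trapezoidal rule. Values are mean ± 1 SD.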

Albumin [2] = target: T1, Albumin (Homo sapiens, UniProt P02768); experiment: Observed relaxivity bound to human serum albumin (4.5%)
Summary of the method: (§2)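 T1 was read at 20 MHz (0.47 T) and 37 °C, in triplicate, with recycle delay 5× T1. Five sequential additions of 1–10 mM chelate were titrated into PBS (10 mM phosphate, 150 mM NaCl, pH 7.4) or into 4.5% HSA (fraction V) in PBS. r1 was taken from the titration.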

Albumin [3] = target: T1, Albumin; experiment: Percentage of compound (0.1 mM) bound to human serum albumin (4.5%); conditions: 100 µM
Summary of the method: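 Ultrafiltration, in duplicate. 153Gd-labeled chelate was added to 4.5% HSA to 0.1 mM total Gd. An aliquot was counted, and 400 μL was centrifuged through a 5000 NMWL filter at room temperature (22 ± 1 °C). The unbound fraction came from filtrate counts.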

[4] = Relaxivity, measured in phosphate buffer saline (PBS); format: ADME; summary of the method: as §2
[5] = Area under plasma 1/T1 versus time curve, 0-30 min; format: ADME, cell-free; design: concentration or dose not given beside the values
Summary of the method: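 Male Sprague-Dawley rats (150-250 g, n = 2-5, unanesthetized) were given 0.1 mmol/kg 153Gd chelate i.v. by tail vein catheter. Plasma water T1 was measured on a Minispec in triplicate, and plasma Δ1/T1 was followed over time. AUC 0-30 min was calculated per animal by the trapezoidal rule. Values are mean ± 1 SD.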

[6] = Area under concentration versus time curve, 0-30 min; format: ADME; design: time < 0.5 hr; conditions: 0.5 h; summary of the method: as §1
Rattus norvegicus [7] = organism: Rattus norvegicus; experiment: Percent of biliary excretion measured in 24 hr in rat; format: ADME, organism-based, Bile; conditions: in vivo
Summary of the method: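 Rats were dosed i.v. at 0.1 mmol/kg with 153Gd-labeled chelate (male Sprague-Dawley, 150-250 g) and housed in metabolic cages to collect urine and feces. They were sacrificed at 24 h. Tissues and excreta were gamma counted, and % injected dose = sample CPM / injected CPM × 100.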

Rattus norvegicus [8] = organism: Rattus norvegicus; experiment: Volume of distribution, steady state in rat; format: ADME, organism-based; conditions: in vivo; summary of the method: as §1

T1 sequence (P02768 whole entry): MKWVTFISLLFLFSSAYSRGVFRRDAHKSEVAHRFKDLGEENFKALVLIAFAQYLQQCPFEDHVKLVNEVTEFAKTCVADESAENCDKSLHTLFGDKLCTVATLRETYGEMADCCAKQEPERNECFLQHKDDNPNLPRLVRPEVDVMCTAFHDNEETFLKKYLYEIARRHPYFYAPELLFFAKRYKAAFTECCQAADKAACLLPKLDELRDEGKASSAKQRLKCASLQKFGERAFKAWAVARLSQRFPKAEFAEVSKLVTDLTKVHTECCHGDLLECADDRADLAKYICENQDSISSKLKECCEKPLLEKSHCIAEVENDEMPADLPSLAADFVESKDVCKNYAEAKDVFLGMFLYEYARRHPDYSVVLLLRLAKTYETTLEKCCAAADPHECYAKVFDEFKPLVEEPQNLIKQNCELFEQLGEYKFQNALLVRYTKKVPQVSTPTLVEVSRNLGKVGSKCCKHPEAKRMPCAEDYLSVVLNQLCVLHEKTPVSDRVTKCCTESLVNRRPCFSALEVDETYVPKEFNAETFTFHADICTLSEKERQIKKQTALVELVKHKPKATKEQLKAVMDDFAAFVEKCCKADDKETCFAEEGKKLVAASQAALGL

Substance	T1/2 beta (Rattus norvegicus [1])	Observed relaxivity (Albumin [2])	Bound (Albumin [3])	Relaxivity [4]	AUC 1/T1 [5]	AUC conc [6]	Excretion (Rattus norvegicus [7])	Vdss (Rattus norvegicus [8])
Bis-[N-methyl-D-glucamine]-{(2-((2-naphthyl)methyl)-diethylenetriaminepentaacetato)(aquo)-gadolinium (III)}	6.8 min	16.3 mM⁻¹ s⁻¹	30%	5.5 mM⁻¹ s⁻¹	40.1 s-1 min	43 µM·h	64.3%	0.44 L/kg
Bis-[N-methyl-D-glucamine]-{(2-(octyldiethylenetriamine)diethylenetriaminepentaacetato)(aquo)-gadolinium (III)}	6.2 min	20.7 mM⁻¹ s⁻¹	44%	5.9 mM⁻¹ s⁻¹	69.7 s-1 min	51 µM·h	66.9%	0.62 L/kg
Trisodium-{(2-(R)-[(4,4-diphenylcyclohexyl)phosphonooxymethyl]diethylenetriaminepentaacetato)(aquo)-gadolinium (III)}	23.1 min	42 mM⁻¹ s⁻¹	88%	6.6 mM⁻¹ s⁻¹	285 s-1 min	156 µM·h	15.8%	0.24 L/kg
DIETHYLENETRIAMINEPENTAACETATO AQUO GADOLINIUM (III)	15.4 min	4.6 mM⁻¹ s⁻¹	0%	4.6 mM⁻¹ s⁻¹	46.4 s-1 min	104 µM·h	6.3%	0.28 L/kg
Tris-[N-methyl-D-glucamine]-{(2-(R)-[octylphosphonooxymethyl]diethylenetriaminepentaacetato)(aquo)-gadolinium (III)}	14.3 min		54%	6.1 mM⁻¹ s⁻¹	150 s-1 min	99.3 µM·h	17.7%	0.31 L/kg
Tris-[N-methyl-D-glucamine]-{(2-(R)-[(2-(1-naphthyl)-ethyl)phosphonooxymethyl]diethylenetriaminepentaacetato)(aquo)-gadolinium (III)}	14.3 min	19.5 mM⁻¹ s⁻¹	40%	6 mM⁻¹ s⁻¹	94.2 s-1 min	92.8 µM·h	17%	0.32 L/kg
